Experimental data from ChEMBL document CHEMBL1138144 (J Med Chem, 2006).

Tests used:
[1] = target: T1, Sodium-dependent serotonin transporter (Homo sapiens, UniProt P31645); assay: Displacement of [125I]RTI-55 from human SERT expressed in HEK293 cells; assay type: cell-based
In short: (§1)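 Membranes from HEK293 cells expressing hDAT or hSERT, grown to 80% confluence, lysed in 2 mM HEPES/1 mM EDTA, spun and resuspended in 0.32 M sucrose. About 10–15 µg protein preincubated 10 min with compound in Krebs-HEPES pH 7.4 (0.1% DMSO final). Filtered on GF/C. Non-specific binding: 5 µM mazindol (DAT) or 5 µM imipramine (SERT). Duplicates, 2–3 experiments, IC50 converted to Ki by Cheng-Prusoff.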

[2] = target: T2, Sodium-dependent dopamine transporter (Homo sapiens, UniProt Q01959); assay: Inhibition of [3H] dopamine uptake into human DAT expressed in HEK293 cells; assay type: functional, cell-based
In short: (§2)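 Confluent HEK293 cells expressing hDAT or hSERT, scraped into Krebs-HEPES. Preincubated 10 min at 25°C with compound (0.1% DMSO final). Uptake started with [3H]dopamine or [3H]serotonin (20 nM final) and stopped after 10 min by filtration on PEI-soaked GF/C filters. Non-specific uptake: 5 µM mazindol (DAT) or 5 µM imipramine (SERT). IC50 from triplicate 6-concentration curves, 2–3 independent determinations.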

[3] = target: T3, 5-hydroxytryptamine receptor 1A (Homo sapiens, UniProt P08908); assay: Inhibitory activity against 5HT1A
T3 sequence (P08908 whole entry): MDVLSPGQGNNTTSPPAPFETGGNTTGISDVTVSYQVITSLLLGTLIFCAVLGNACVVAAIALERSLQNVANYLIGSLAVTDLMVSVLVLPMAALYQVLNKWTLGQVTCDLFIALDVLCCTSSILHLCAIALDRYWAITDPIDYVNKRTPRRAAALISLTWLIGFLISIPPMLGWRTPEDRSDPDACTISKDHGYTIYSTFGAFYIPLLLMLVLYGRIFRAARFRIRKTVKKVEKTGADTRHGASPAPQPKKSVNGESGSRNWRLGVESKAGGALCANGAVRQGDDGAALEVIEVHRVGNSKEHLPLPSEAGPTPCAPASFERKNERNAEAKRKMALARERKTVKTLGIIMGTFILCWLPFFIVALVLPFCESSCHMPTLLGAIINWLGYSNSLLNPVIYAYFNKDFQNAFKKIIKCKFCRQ

[4] = target: D(3) dopamine receptor (Homo sapiens, UniProt P35462); assay: Inhibitory activity against dopamine D3
[5] = target: T4, 5-hydroxytryptamine receptor 2C (Homo sapiens, UniProt P28335); assay: Inhibitory activity against 5HT1C
T4 sequence (P28335 whole entry): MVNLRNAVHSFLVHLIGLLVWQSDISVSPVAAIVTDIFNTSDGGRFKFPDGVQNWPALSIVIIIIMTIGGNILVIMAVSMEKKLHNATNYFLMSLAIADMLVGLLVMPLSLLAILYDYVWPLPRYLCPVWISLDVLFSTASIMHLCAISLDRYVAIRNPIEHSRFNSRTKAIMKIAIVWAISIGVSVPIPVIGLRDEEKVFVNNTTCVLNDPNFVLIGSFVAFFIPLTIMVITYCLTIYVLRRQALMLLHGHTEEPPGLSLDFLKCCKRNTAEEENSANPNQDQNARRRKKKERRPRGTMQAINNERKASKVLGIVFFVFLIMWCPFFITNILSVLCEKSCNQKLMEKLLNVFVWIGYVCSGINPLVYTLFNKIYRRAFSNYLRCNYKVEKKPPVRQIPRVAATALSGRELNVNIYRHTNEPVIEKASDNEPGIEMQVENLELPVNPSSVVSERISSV

[6] = target: T1, Sodium-dependent serotonin transporter; assay: Inhibition of [3H] serotonin uptake into human SERT expressed in HEK293 cells; assay type: functional, cell-based; in short: as §2
[7] = target: T5, Sodium-dependent noradrenaline transporter (Homo sapiens, UniProt P23975); assay: Displacement of [125I]RTI-55 from human NET expressed in HEK293 cells; assay type: cell-based
[8] = target: D(1A) dopamine receptor (Homo sapiens, UniProt P21728); assay: Inhibitory activity against dopamine D1
[9] = target: T5, Sodium-dependent noradrenaline transporter; assay: Inhibition of [3H] norepinephrine uptake into human NET expressed in HEK293 cells; assay type: functional, cell-based
[10] = target: D(2) dopamine receptor (Homo sapiens, UniProt P14416); assay: Inhibitory activity against dopamine D2
[11] = target: 5-hydroxytryptamine receptor 1B (Homo sapiens, UniProt P28222); assay: Inhibitory activity against 5HT1B
[12] = target: T2, Sodium-dependent dopamine transporter; assay: Displacement of [125I]RTI-55 from human DAT expressed in HEK293 cells; assay type: cell-based; in short: as §1

T1 sequence (P31645 whole entry): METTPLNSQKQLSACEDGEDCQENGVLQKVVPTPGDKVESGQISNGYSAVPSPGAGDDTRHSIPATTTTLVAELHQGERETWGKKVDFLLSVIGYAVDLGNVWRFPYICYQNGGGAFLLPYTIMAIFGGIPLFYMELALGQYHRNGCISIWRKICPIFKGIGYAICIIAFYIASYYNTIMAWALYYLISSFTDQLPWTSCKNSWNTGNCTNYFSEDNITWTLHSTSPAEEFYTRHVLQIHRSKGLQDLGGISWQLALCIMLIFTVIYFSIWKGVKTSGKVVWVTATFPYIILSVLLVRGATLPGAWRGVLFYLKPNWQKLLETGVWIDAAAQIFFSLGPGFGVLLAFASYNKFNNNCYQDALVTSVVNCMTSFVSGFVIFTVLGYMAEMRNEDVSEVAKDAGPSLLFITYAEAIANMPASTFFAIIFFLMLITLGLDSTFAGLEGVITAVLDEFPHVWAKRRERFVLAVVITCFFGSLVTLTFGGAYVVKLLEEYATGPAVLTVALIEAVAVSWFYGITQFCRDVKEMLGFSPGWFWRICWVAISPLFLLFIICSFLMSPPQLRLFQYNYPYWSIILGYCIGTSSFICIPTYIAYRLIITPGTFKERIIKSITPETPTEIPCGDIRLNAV
T5 sequence (P23975 whole entry): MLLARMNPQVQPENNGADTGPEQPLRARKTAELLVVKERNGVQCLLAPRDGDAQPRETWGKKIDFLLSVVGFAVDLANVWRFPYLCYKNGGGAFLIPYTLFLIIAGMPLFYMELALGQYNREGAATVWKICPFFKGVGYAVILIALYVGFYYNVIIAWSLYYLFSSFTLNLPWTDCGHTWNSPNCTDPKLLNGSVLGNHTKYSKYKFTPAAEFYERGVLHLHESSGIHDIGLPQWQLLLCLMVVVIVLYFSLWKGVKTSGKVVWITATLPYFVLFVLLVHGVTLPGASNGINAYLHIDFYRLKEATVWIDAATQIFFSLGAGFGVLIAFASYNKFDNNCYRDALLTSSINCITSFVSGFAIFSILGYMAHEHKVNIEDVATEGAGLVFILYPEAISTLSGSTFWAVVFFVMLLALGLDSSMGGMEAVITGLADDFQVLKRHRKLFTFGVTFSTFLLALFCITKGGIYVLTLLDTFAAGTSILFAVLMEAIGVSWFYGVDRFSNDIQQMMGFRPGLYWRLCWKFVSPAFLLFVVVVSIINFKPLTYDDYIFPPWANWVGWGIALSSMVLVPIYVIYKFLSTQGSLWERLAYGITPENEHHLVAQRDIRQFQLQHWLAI
D(1A) dopamine receptor, sequence (P21728 whole entry): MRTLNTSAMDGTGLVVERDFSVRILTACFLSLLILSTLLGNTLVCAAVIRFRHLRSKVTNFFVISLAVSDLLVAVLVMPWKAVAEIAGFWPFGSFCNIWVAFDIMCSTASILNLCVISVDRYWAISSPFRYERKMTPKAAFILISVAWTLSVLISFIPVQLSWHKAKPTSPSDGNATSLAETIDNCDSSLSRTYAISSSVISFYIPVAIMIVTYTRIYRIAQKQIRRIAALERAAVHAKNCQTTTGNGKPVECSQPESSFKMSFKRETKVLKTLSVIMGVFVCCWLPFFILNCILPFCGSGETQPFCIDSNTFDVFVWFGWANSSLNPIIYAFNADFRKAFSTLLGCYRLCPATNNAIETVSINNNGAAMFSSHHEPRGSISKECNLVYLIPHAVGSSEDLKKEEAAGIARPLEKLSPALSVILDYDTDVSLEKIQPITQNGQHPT
D(2) dopamine receptor, sequence (P14416 whole entry): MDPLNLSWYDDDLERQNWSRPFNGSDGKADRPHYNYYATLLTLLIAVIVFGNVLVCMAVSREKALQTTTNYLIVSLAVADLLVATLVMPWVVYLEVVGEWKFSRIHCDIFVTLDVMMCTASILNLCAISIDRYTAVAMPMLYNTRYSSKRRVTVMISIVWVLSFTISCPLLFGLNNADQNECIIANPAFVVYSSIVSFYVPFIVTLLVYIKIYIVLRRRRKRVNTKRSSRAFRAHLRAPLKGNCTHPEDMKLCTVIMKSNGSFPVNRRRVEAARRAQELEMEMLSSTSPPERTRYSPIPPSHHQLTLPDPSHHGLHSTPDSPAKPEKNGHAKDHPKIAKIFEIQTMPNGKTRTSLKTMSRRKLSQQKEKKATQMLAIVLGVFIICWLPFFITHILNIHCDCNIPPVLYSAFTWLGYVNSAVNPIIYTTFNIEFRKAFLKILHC
D(3) dopamine receptor, sequence (P35462 whole entry): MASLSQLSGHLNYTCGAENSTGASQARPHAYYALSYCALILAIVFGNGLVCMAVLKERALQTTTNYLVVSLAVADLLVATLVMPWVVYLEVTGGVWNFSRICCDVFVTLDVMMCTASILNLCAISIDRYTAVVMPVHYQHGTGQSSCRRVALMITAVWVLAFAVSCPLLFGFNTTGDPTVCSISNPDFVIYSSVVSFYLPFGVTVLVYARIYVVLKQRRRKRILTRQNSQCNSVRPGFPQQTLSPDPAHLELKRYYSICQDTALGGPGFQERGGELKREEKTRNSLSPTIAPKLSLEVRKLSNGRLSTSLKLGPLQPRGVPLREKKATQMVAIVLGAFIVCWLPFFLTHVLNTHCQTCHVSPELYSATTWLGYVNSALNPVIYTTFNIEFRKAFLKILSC
T2 sequence (Q01959 whole entry): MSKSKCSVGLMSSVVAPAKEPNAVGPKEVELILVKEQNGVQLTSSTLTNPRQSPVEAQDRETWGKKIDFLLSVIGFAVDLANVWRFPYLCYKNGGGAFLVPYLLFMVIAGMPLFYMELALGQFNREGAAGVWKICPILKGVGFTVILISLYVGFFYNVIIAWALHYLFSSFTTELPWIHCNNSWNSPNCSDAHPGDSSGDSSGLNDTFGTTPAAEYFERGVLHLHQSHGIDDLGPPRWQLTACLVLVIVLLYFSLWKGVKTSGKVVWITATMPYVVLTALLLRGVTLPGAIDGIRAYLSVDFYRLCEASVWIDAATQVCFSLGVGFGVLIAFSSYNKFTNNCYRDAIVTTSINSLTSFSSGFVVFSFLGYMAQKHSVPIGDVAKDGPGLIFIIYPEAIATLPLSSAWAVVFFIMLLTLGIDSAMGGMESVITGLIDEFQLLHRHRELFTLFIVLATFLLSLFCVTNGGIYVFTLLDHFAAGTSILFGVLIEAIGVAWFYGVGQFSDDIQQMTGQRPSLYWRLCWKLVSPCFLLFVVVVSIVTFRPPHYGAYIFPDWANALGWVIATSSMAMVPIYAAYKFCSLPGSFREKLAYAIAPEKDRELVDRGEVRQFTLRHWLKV
5-hydroxytryptamine receptor 1B, sequence (P28222 whole entry): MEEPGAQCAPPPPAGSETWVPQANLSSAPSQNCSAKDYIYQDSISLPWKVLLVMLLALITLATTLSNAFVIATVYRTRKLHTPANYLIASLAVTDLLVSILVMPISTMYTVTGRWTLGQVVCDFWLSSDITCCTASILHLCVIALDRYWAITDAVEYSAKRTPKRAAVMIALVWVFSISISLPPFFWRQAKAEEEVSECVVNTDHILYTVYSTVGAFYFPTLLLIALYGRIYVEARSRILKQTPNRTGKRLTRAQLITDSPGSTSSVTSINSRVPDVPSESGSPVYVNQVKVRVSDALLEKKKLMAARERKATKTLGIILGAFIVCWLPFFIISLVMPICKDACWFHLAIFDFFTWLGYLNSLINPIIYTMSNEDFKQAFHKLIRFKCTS

SMILES	Ki [1]	IC50 [2]	IC50 [3]	IC50 [4]	IC50 [5]	IC50 [6]	Ki [7]	IC50 [8]	IC50 [9]	IC50 [10]	IC50 [11]	Ki [12]
CCCC(C(=O)c1ccc(Br)cc1)N1CCCC1 (stereo unspecified)	830 nM	39.5 nM	> 10000 nM	> 10000 nM	> 10000 nM	1050 nM	386 nM	> 10000 nM	83 nM	> 10000 nM	> 10000 nM	51 nM
CCC[C@@H](C(=O)c1ccc(C)cc1)N1CCCC1	2220 nM	16.3 nM	> 10000 nM	> 10000 nM	> 10000 nM	1070 nM	109 nM	> 10000 nM	11.3 nM	> 10000 nM	> 10000 nM	18.1 nM
CCCC(C(=O)c1ccc(OC)cc1)N1CCCC1 (stereo unspecified)	4080 nM	283 nM	> 10000 nM	> 10000 nM	> 10000 nM	2430 nM	2600 nM	> 10000 nM	235 nM	> 10000 nM	> 10000 nM	329 nM
